Test results as given in ChEMBL document CHEMBL1165943, “Design and synthesis of new anticancer pyrimidines with multiple-kinase inhibitory effect” (Bioorg Med Chem, 2010).

Legend:
[1] = target: Receptor-type tyrosine-protein kinase FLT3 (Homo sapiens) (UniProt P36888); test: Inhibition of FLT3 at 10 uM by HotSpot assay
[2] = target: Glycogen synthase kinase-3 beta (Homo sapiens) (UniProt P49841); test: Inhibition of GSK3-beta at 10 uM by HotSpot assay
[3] = target: Hepatocyte growth factor receptor (Homo sapiens) (UniProt P08581); test: Inhibition of c-MET at 10 uM by HotSpot assay
[4] = target: Insulin receptor (Homo sapiens) (UniProt P06213); test: Inhibition of IR at 10 uM by HotSpot assay
[5] = target: RAC-alpha serine/threonine-protein kinase (Homo sapiens) (UniProt P31749); test: Inhibition of AKT1 at 10 uM by HotSpot assay
Sequence of RAC-alpha serine/threonine-protein kinase (Homo sapiens) (P31749 whole entry): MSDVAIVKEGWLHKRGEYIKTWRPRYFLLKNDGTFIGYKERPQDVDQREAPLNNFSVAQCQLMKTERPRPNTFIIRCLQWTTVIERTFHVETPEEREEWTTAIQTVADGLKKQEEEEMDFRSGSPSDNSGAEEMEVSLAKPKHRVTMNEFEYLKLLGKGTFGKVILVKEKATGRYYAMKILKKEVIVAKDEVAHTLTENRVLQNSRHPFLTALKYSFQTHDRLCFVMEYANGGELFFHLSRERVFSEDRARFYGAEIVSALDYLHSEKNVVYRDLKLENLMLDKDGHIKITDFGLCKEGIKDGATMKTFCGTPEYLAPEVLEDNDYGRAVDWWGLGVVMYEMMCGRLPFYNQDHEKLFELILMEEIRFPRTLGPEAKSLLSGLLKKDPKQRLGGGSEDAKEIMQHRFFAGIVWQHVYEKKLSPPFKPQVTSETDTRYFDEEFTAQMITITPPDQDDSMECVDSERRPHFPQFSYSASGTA

[6] = target: Tyrosine-protein kinase ABL1 (Homo sapiens) (UniProt P00519); test: Inhibition of ABL1 at 10 uM by HotSpot assay
[7] = target: Tyrosine-protein kinase Yes (Homo sapiens) (UniProt P07947); test: Inhibition of YES1 at 10 uM by HotSpot assay
Sequence of Tyrosine-protein kinase Yes (Homo sapiens) (P07947 2-543 limits assumed): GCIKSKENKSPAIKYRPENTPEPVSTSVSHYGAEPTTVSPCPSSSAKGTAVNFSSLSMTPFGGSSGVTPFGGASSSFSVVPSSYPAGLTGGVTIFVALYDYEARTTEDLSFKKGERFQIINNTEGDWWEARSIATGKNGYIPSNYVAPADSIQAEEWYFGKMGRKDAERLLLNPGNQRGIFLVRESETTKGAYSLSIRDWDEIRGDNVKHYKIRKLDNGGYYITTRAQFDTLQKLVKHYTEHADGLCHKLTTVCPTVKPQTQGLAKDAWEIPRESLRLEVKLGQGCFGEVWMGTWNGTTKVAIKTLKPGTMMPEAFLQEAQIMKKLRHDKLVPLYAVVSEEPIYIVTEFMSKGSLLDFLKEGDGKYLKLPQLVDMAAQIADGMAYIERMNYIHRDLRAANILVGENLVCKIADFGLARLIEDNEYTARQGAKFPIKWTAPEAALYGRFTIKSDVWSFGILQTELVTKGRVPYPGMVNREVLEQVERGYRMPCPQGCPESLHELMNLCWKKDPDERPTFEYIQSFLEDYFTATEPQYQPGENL

[8] = target: Inhibitor of nuclear factor kappa-B kinase subunit epsilon (Homo sapiens) (UniProt Q14164); test: Inhibition of IKKepsilon at 10 uM by HotSpot assay
Sequence of Inhibitor of nuclear factor kappa-B kinase subunit epsilon (Homo sapiens) (Q14164 whole entry): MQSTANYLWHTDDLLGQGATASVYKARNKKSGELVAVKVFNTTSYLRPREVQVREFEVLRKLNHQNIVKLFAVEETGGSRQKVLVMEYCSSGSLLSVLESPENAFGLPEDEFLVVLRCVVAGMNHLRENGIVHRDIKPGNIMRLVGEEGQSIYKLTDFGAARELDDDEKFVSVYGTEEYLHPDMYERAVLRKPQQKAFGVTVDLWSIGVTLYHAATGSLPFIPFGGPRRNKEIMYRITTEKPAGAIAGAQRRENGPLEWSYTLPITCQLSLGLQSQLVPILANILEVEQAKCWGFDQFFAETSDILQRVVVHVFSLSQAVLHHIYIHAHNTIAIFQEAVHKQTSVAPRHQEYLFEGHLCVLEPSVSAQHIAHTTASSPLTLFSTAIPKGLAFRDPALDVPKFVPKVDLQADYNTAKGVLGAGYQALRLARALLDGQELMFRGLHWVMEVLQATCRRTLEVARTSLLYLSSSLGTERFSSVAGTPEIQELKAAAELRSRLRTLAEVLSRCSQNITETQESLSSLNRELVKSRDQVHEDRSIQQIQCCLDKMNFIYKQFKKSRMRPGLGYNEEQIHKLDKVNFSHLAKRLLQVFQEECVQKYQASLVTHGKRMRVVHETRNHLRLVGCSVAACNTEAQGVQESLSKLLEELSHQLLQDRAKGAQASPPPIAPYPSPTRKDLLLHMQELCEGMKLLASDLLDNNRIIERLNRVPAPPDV

[9] = target: Tyrosine-protein kinase JAK3 (Homo sapiens) (UniProt P52333); test: Inhibition of JAK3 at 10 uM by HotSpot assay
[10] = target: Tyrosine-protein kinase Lck (Homo sapiens) (UniProt P06239); test: Inhibition of LCK at 10 uM by HotSpot assay
[11] = target: Inhibitor of nuclear factor kappa-B kinase subunit beta (Homo sapiens) (UniProt O14920); test: Inhibition of IKK-beta at 10 uM by HotSpot assay
Sequence of Inhibitor of nuclear factor kappa-B kinase subunit beta (Homo sapiens) (O14920 whole entry): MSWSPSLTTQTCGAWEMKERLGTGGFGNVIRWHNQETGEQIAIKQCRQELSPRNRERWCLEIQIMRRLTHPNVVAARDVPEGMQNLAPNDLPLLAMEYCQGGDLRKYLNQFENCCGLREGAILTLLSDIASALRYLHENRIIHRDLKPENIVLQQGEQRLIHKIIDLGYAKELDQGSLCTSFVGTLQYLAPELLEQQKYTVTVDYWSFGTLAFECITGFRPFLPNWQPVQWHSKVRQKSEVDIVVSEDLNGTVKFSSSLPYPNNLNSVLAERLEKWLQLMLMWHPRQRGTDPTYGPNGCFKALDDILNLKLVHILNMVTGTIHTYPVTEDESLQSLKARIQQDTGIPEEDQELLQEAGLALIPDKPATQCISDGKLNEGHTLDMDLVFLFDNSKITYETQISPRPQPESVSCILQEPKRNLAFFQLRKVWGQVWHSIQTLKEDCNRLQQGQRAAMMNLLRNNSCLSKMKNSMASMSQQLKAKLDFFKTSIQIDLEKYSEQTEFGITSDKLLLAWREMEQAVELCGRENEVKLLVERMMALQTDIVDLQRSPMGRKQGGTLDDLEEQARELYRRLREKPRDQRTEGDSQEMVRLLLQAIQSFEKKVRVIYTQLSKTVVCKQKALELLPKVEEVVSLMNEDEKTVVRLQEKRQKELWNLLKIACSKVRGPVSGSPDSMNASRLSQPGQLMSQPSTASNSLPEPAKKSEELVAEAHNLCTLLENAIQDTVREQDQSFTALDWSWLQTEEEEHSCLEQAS

[12] = target: Angiopoietin-1 receptor (Homo sapiens) (UniProt Q02763); test: Inhibition of TIE2 at 10 uM by HotSpot assay
[13] = target: BDNF/NT-3 growth factors receptor (Homo sapiens) (UniProt Q16620); test: Inhibition of NTRK2 at 10 uM by HotSpot assay
[14] = target: Ephrin type-A receptor 1 (Homo sapiens) (UniProt P21709); test: Inhibition of EPHA1 at 10 uM by HotSpot assay
Sequence of Ephrin type-A receptor 1 (Homo sapiens) (P21709 whole entry): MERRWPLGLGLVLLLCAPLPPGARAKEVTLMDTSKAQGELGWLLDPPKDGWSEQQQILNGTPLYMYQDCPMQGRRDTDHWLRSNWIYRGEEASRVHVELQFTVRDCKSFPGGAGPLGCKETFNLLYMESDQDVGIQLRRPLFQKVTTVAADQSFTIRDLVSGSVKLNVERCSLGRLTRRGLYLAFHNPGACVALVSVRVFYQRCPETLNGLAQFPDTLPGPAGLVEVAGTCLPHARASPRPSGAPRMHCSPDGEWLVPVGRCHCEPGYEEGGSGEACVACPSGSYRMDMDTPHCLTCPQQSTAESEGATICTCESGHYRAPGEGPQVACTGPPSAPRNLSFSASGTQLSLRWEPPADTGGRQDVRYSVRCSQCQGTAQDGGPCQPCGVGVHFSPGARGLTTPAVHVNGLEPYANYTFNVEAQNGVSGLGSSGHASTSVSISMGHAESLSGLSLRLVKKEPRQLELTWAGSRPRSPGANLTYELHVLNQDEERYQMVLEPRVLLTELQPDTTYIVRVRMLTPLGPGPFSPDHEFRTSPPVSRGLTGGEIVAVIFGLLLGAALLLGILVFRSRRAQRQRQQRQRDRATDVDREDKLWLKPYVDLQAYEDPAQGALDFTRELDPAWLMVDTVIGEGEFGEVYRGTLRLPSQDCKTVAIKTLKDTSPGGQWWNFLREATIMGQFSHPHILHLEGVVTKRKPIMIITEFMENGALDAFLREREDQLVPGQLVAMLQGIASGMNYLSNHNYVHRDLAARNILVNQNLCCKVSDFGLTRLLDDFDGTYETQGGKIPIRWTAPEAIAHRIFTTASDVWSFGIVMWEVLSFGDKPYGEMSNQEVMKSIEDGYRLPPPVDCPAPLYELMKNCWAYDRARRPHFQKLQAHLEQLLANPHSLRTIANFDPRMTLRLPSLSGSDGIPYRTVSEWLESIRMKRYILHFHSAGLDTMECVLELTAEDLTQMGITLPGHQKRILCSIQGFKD

[15] = Inhibition of PKA at 10 uM by HotSpot assay
[16] = test system: HOP-92; test: Cytotoxicity against human HOP92 cells assessed as cell growth at 10 uM after 48 hrs by sulforhodamine B assay; format: functional; conditions: HOP-92, 48 h, read-out: Activity
[17] = test system: SK-MEL-28; test: Growth inhibition of human SK-MEL-28 cells after 48 hrs by sulforhodamine B assay; format: functional; conditions: SK-MEL-28, 48 h
Summary of the method: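 Adherent SK-MEL-28 cells, plated in RPMI 1640 with 5% FBS and 2 mM L-glutamine, get five 10-fold or ½log drug dilutions for 48 h at 37 °C. Cells are fixed with cold TCA (final 10%) for 60 min at 4 °C, stained with 0.4% SRB, solubilized in 10 mM Tris and read at 515 nm. IC50 is solved from [(Ti−Tz)/(C−Tz)]×100 = 50.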

[18] = test system: NCI-H226; test: Cytotoxicity against human NCI-H226 cells assessed as cell growth at 0.001 uM after 48 hrs by sulforhodamine B assay; format: functional; conditions: NCI-H226, 48 h, read-out: Activity
[19] = test system: RXF 393; test: Cytotoxicity against human RXF393 cells assessed as cell growth at 10 uM after 48 hrs by sulforhodamine B assay; format: functional; conditions: RXF 393, 48 h, read-out: Activity
[20] = test system: SR; test: Cytotoxicity against human SR cells assessed as cell growth at 1 uM after 48 hrs by sulforhodamine B assay; format: functional; conditions: read-out: Activity
[21] = test system: SN12C; test: Cytotoxicity against human SN12C cells assessed as cell growth at 10 uM after 48 hrs by sulforhodamine B assay; format: functional; conditions: read-out: Activity
[22] = test system: HCC 2998; test: Cytotoxicity against human HCC2998 cells assessed as cell growth at 100 nM after 48 hrs by sulforhodamine B assay; format: functional; conditions: HCC 2998, 48 h, read-out: Activity
[23] = test system: SR; test: Growth inhibition of human SR cells after 48 hrs by sulforhodamine B assay; format: functional
Summary of the method: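 Cells grown in RPMI 1640 with 5% FBS and 2 mM L-glutamine, seeded at 5,000–40,000 cells/well according to doubling time. After 24 h, time-zero plates are TCA-fixed. Five concentrations (10-fold or ½log dilutions, DMSO stocks) are applied for 48 h at 37 °C, 5% CO₂. Cells are TCA-fixed, SRB-stained and read at 515 nm. IC₅₀ is taken from [(Ti−Tz)/(C−Tz)]×100 = 50.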

[24] = test system: A549; test: Cytotoxicity against human A549 cells assessed as cell growth at 0.001 uM after 48 hrs by sulforhodamine B assay; format: functional; conditions: A549, 48 h, read-out: Activity
[25] = test system: RXF 393; test: Cytotoxicity against human RXF393 cells assessed as cell growth at 0.01 uM after 48 hrs by sulforhodamine B assay; format: functional; conditions: RXF 393, 48 h, read-out: Activity
[26] = test system: CCRF-CEM; test: Cytotoxicity against human CCRF-CEM cells assessed as cell growth at 0.01 uM after 48 hrs by sulforhodamine B assay; format: functional; conditions: read-out: Activity
[27] = test system: HOP-62; test: Cytotoxicity against human HOP62 cells assessed as cell growth at 0.001 uM after 48 hrs by sulforhodamine B assay; format: functional; conditions: HOP-62, 48 h, read-out: Activity
[28] = test system: MCF7; test: Cytotoxicity against human MCF7 cells assessed as cell growth at 0.001 uM after 48 hrs by sulforhodamine B assay; format: functional; conditions: MCF7, 48 h, read-out: Activity
[29] = test system: PC-3; test: Cytotoxicity against human PC3 cells assessed as cell growth at 100 nM after 48 hrs by sulforhodamine B assay; format: functional; conditions: PC-3, 48 h, read-out: Activity
[30] = test system: NCI-H226; test: Cytotoxicity against human NCI-H226 cells assessed as cell growth at 100 nM after 48 hrs by sulforhodamine B assay; format: functional; conditions: NCI-H226, 48 h, read-out: Activity
[31] = test system: PC-3; test: Cytotoxicity against human PC3 cells assessed as cell growth at 0.001 uM after 48 hrs by sulforhodamine B assay; format: functional; conditions: PC-3, 48 h, read-out: Activity
[32] = test system: HOP-92; test: Cytotoxicity against human HOP92 cells assessed as cell growth at 0.001 uM after 48 hrs by sulforhodamine B assay; format: functional; conditions: HOP-92, 48 h, read-out: Activity
[33] = test system: HCC 2998; test: Cytotoxicity against human HCC2998 cells assessed as cell growth at 0.01 uM after 48 hrs by sulforhodamine B assay; format: functional; conditions: HCC 2998, 48 h, read-out: Activity
[34] = test system: PC-3; test: Cytotoxicity against human PC3 cells assessed as cell growth at 0.01 uM after 48 hrs by sulforhodamine B assay; format: functional; conditions: PC-3, 48 h, read-out: Activity
[35] = test system: MCF7; test: Cytotoxicity against human MCF7 cells assessed as cell growth at 1 uM after 48 hrs by sulforhodamine B assay; format: functional; conditions: MCF7, 48 h, read-out: Activity
[36] = Cytotoxicity against human RPMI8266 cells assessed as cell growth at 100 nM after 48 hrs by sulforhodamine B assay; format: functional; conditions: read-out: Activity
[37] = test system: RXF 393; test: Cytotoxicity against human RXF393 cells assessed as cell growth at 100 nM after 48 hrs by sulforhodamine B assay; format: functional; conditions: RXF 393, 48 h, read-out: Activity
[38] = test system: RXF 393; test: Cytotoxicity against human RXF393 cells assessed as cell growth at 1 uM after 48 hrs by sulforhodamine B assay; format: functional; conditions: RXF 393, 48 h, read-out: Activity
[39] = read-out: LC50 (the source's name)

Sequence of Receptor-type tyrosine-protein kinase FLT3 (Homo sapiens) (P36888 whole entry): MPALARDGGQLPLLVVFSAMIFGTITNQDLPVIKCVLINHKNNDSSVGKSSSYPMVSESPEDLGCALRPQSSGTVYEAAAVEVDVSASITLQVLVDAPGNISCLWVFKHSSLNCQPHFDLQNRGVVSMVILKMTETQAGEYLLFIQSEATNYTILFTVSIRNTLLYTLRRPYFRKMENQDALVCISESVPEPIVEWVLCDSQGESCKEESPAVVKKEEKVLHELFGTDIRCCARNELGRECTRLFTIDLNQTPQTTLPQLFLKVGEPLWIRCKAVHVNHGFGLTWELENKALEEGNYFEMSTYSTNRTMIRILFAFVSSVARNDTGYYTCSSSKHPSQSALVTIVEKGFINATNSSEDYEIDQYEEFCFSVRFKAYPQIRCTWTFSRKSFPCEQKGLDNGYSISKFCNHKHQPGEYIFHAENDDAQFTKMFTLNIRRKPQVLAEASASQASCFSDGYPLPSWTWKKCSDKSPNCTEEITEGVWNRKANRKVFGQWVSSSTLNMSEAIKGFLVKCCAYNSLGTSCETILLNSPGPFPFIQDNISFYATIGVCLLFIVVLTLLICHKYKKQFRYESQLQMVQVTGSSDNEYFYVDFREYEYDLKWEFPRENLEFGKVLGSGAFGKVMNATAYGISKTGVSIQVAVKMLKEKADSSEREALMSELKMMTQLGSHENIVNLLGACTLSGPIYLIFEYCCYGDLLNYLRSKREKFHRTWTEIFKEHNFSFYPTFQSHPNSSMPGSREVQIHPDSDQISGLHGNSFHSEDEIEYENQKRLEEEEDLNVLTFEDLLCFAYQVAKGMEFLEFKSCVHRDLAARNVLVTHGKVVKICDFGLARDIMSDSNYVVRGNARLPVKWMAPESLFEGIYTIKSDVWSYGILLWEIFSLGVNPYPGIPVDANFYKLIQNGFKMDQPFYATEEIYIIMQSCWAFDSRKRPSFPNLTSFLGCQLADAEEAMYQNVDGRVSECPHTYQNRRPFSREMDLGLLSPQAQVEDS
Sequence of Glycogen synthase kinase-3 beta (Homo sapiens) (P49841 whole entry, looked up): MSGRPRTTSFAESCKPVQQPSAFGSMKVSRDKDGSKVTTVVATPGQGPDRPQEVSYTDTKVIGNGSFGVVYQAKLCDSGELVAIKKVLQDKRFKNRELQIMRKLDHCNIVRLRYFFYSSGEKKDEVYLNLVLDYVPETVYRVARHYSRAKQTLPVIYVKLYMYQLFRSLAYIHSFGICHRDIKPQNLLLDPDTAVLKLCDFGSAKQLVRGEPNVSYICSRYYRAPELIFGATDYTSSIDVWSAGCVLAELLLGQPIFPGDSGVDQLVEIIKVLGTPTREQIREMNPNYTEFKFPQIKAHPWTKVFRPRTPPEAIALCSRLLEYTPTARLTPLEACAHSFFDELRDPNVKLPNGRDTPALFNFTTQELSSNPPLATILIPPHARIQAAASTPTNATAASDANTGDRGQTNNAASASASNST

CC(=O)Nc1cccc(-c2ccc(-c3ccnc(NC(=O)Nc4cc(C(F)(F)F)cc(C(F)(F)F)c4)n3)cn2)c1.Cl
inhibition [1]: 50%
inhibition [2]: < 50%
inhibition [3]: < 50%
inhibition [4]: < 50%
inhibition [5]: < 50%
inhibition [6]: 70%
inhibition [7]: < 50%
inhibition [8]: < 50%
inhibition [9]: < 50%
inhibition [10]: 70%
inhibition [11]: < 50%
inhibition [12]: < 50%
inhibition [13]: < 50%
inhibition [14]: < 50%
inhibition [15]: < 50%

CC(=O)c1ccccc1-c1ccc(-c2ccnc(NC(=O)Nc3cc(N4CCOCC4)cc(C(F)(F)F)c3)n2)cn1
growth at 10 µM [16]: 20%
TGI [17]: > 100 µM
CC50 [17, 39]: > 100 µM
growth at 0.001 µM [18]: 105%
growth at 10 µM [19]: -16%
growth at 1 µM [20]: 78%
growth at 10 µM [21]: 79%
growth at 0.1 µM [22]: 117%
GI50 [23]: > 100 µM
TGI [23]: > 100 µM
CC50 [23, 39]: > 100 µM
growth at 0.001 µM [24]: 94%
growth at 0.01 µM [25]: 108%
growth at 0.01 µM [26]: 102%
growth at 0.001 µM [27]: 103%
growth at 0.001 µM [28]: 94%
growth at 0.1 µM [29]: 92%
growth at 0.1 µM [30]: 96%
growth at 0.001 µM [31]: 101%
growth at 0.001 µM [32]: 88%
growth at 0.01 µM [33]: 113%
growth at 0.01 µM [34]: 108%
growth at 1 µM [35]: 90%
growth at 0.1 µM [36]: 79%
growth at 0.1 µM [37]: 82%
growth at 1 µM [38]: -52%
